# Experimental data published in ChEMBL document CHEMBL4261571, “Development of highly active anti-Pneumocystis bisbenzamidines: insight into the influence of selected substituents on the in vitro activity” (Medchemcomm, 2017).
# Active and inactive are the calls of the source. The calls are words filed in the database; no cut-off is given here.
# What was measured:
# A549 = assay: Cytotoxicity against human A549 cells assessed as decrease in cell viability after 24 to 72 hrs by ATP-based luciferin-luciferase assay
# How it was run: (§1)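 A549 cells in DMEM and L2 cells in F12, each with 10% fetal calf serum, 1% MEM vitamins and 1% NEAA, were plated at 2 × 10^5/ml and grown to confluence. They were exposed first to 100 µg/ml, then to 100, 10, 1 and 0.1 µg/ml, for 24, 48 and 72 h in duplicate wells. Cells were lysed with 0.1 M NaOH and ATP was read by luciferin-luciferase luminescence. IC50 came from linear regression of % ATP reduction.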
# Pneumocystis carinii [1] = assay: Antipneumocystis activity against Pneumocystis carinii at 100 ug/ml after 24 to 72 hrs by ATP-based luciferin-luciferase assay; type: functional, organism-based
# How it was run: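 Single high-dose screen at 100 µg/ml against rat-derived, cryopreserved P. carinii in RPMI 1640 at 36 °C, 5% CO2, read at 24, 48 and 72 h. ATP was measured by luminescence after background subtraction, with triplicate wells of duplicate assays averaged. % ATP reduction was calculated relative to media control. Controls were media, DMSO vehicle, ampicillin 10 µg/ml and pentamidine isethionate 1 µg/ml.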
# [2] = Cytotoxicity against rat L2 cells assessed as decrease in cell viability after 24 to 72 hrs by ATP-based luciferin-luciferase assay; how it was run: as §1
# [3] = biological target: Luciferin 4-monooxygenase (Photinus pyralis) (UniProt P08659); assay: Effect on luciferin/firefly luciferase reaction assessed as quench effect at 100 ug/ml
# Pneumocystis carinii [4] = assay: Antipneumocystis activity against Pneumocystis carinii after 24 to 72 hrs by ATP-based luciferin-luciferase assay; type: functional, organism-based
# How it was run: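 P. carinii from immunosuppressed rat lungs (methylprednisolone 20 mg/kg s.c. weekly) was cryopreserved. It was exposed to compounds diluted in RPMI 1640 at 36 °C, 5% CO2, for 24, 48 and 72 h. ATP was measured by luciferin-luciferase luminescence after background subtraction. Triplicate wells of duplicate assays were averaged. % ATP reduction was calculated against media control, and IC50 came from linear regression.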
# Luciferin 4-monooxygenase (Photinus pyralis), sequence (P08659 whole entry): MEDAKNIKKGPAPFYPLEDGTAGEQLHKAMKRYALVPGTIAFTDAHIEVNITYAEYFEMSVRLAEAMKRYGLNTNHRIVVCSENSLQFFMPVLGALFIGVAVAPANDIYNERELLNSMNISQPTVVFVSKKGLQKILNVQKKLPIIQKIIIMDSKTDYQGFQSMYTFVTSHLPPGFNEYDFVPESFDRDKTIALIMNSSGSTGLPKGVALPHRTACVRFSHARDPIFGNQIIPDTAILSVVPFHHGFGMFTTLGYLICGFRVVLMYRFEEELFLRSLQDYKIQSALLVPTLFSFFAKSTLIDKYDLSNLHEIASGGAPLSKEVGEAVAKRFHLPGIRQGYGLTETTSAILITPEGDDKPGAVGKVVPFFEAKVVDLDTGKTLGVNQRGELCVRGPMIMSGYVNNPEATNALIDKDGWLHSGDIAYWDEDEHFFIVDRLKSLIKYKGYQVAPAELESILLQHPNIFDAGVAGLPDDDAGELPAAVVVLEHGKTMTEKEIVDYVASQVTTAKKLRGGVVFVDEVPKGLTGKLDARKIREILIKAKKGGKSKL
Structure (SMILES),Activity (Pneumocystis carinii [1]),Activity [3],IC50 (Pneumocystis carinii [4]),IC50 (A549),IC50 [2]
CCCCCNC(=N)c1ccc(CN2CCN(Cc3ccc(C(=N)NCCCCC)cc3)CC2)cc1,Active,inactive,0.041 µM,> 100 µM,> 100 µM
Cc1cc(C(=N)N)cc(C)c1OCCOCCOc1c(C)cc(C(=N)N)cc1C,Active,inactive,0.175 µM,75.8 µM,16.7 µM
COc1cc(C(=N)N)cc(Br)c1OCCCCCOc1c(Br)cc(C(=N)N)cc1OC,Active,inactive,0.036 µM,26.3 µM,29.5 µM
c1cc(C2=NCCN2)ccc1SCCOCCSc1ccc(C2=NCCN2)cc1,Active,inactive,0.01 µM,30.6 µM,> 100 µM
N=C(N)c1ccc(OCCOCCOc2ccc(C(=N)N)cc2[N+](=O)[O-])c([N+](=O)[O-])c1,Active,inactive,0.014 µM,> 100 µM,176 µM
Cc1cc(C(=N)N)cc(C)c1OCCN(CCOc1c(C)cc(C(=N)N)cc1C)S(=O)(=O)c1ccccc1,Active,inactive,1.52 µM,> 100 µM,> 100 µM
C/N=C(\NC)c1ccc(CN2CCN(Cc3ccc(/C(=N/C)NC)cc3)CC2)cc1,inactive,–,–,–,–
Cc1cc(C(=N)N)cc(C)c1OCCCCCOc1c(C)cc(C(=N)N)cc1C,Active,inactive,< 0.213 µM,32.2 µM,19 µM
N=C(N)c1ccc(OCCCCCOc2ccc(C(=N)N)cc2)cc1 [PENTAMIDINE],–,–,–,–,33.8 µM
CCCCNC(=N)c1ccc(CN2CCN(Cc3ccc(C(=N)NCCCC)cc3)CC2)cc1,Active,inactive,0.083 µM,> 100 µM,> 100 µM

# More lines, main results first:
Activity (Pneumocystis carinii [1]),Activity [3],IC50 (Pneumocystis carinii [4]),Structure (SMILES),IC50 (A549),IC50 [2]
Active,inactive,0.012 µM,CN(C(=O)CCCCC(=O)N(C)c1ccc(C(=N)N)cc1)c1ccc(C(=N)N)cc1,> 100 µM,> 100 µM
Active,inactive,0.568 µM,N=C(N)c1ccc(NC(=O)CSCC(=O)Nc2ccc(C(=N)N)cc2)cc1,> 100 µM,> 100 µM
Active,inactive,0.109 µM,N=C(N)c1ccc(CN2CCN(Cc3ccc(C(=N)N)cc3)CC2)cc1,> 100 µM,> 100 µM
Active,inactive,0.303 µM,CN(C(=O)CCCC(=O)N(C)c1ccc(C(=N)N)cc1)c1ccc(C(=N)N)cc1,> 100 µM,> 100 µM
Active,15%,< 0.175 µM,N=C(N)c1ccc(NCCOCCNc2ccc(C(=N)N)cc2N)c(N)c1,> 100 µM,> 100 µM
Active,inactive,< 0.223 µM,N=C(N)c1ccc(SCCOCCSc2ccc(C(=N)N)cc2)cc1,50.9 µM,26.4 µM
Active,inactive,0.062 µM,N=C(N)c1ccc(NCCOCCNc2ccc(C(=N)N)cc2[N+](=O)[O-])c([N+](=O)[O-])c1,> 100 µM,> 100 µM
Active,inactive,0.146 µM,N=C(N)c1ccc(NC(=O)COCC(=O)Nc2ccc(C(=N)N)cc2)cc1,> 100 µM,> 100 µM
Active,inactive,< 0.209 µM,CCN(CCOc1ccc(C(=N)N)cc1)CCOc1ccc(C(=N)N)cc1,> 100 µM,> 100 µM
Active,inactive,1.69 µM,CCCNC(=N)c1ccc(CN2CCN(Cc3ccc(C(=N)NCCC)cc3)CC2)cc1,> 100 µM,> 100 µM
Active,inactive,0.076 µM,CN(C(=O)CCC(=O)N(C)c1ccc(C(=N)N)cc1)c1ccc(C(=N)N)cc1,> 100 µM,> 100 µM
Active,inactive,0.011 µM,N=C(N)c1ccc(OCCOCCOc2ccc(C(=N)N)cc2N)c(N)c1,> 100 µM,> 100 µM
